Data as given in ChEMBL document CHEMBL2321860, “2-Arylpyrazolo[4,3-d]pyrimidin-7-amino derivatives as new potent and selective human A3 adenosine receptor antagonists. Molecular modeling studies and pharmacological evaluation” (J Med Chem, 2013).
Active and inactive are the calls of the source. No cut-off for these calls is given here.

Experiments:
Astrocyte = assay: Antiapoptotic activity against Sprague-Dawley rat astrocytes assessed as reduction of oxaliplatin-induced caspase-3 activity at 0.1 to 10 uM after 4 hrs by fluorimetric assay; assay type: functional, cell-based
Summary of the method: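 Primary cortical astrocytes from newborn (P1–P3) rats, GFAP-positive, used 21 days after isolation and serum-starved overnight. Cells were exposed to 100 μM oxaliplatin for 4 h with test compound co-incubated. Lysates were incubated with 0.025 mM Z-DEVD-R110 at 25 °C for 30 min and read by fluorescence (ex 496/em 520 nm). Output is % of untreated control, mean SEM.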

Adenosine receptor A2a = Adenosine receptor A2a (Homo sapiens, UniProt P29274); assay: Displacement of [3H]ZM241385 from human A2A adenosine receptor expressed in CHO cells at 1 uM after 60 mins by scintillation counting analysis; assay type: cell-based
Summary of the method: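 Human A2A CHO membranes (50 μg protein) incubated with 1 nM [3H]ZM-241385 in 50 mM Tris-HCl, 10 mM MgCl2, pH 7.4, for 60 min at 4 °C, using 6–8 concentrations or 1 μM for % inhibition. Nonspecific binding defined with 1 μM ZM-241385. Ki via Cheng–Prusoff, mean SEM of four assays in duplicate.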

[1] = molecular target: T1, Adenosine receptor A3 (Rattus norvegicus) (UniProt P28647); assay: Displacement of [125I]AB-MECA from rat A3 adenosine receptor expressed in HEK293 cells at 1 uM after 60 mins by scintillation counting analysis; assay type: cell-based
T1 sequence (whole entry): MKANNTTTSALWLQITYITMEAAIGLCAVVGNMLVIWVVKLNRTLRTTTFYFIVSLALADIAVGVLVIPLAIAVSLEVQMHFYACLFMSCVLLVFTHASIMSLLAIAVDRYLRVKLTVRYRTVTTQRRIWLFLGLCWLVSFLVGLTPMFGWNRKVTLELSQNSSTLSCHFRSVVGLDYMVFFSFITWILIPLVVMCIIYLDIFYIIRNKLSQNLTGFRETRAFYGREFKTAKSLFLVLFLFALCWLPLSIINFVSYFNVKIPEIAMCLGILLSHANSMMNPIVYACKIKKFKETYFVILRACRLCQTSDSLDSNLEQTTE
Summary of the method: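 Rat A3 receptor in HEK293 membranes (10 μg protein) incubated with 0.5 nM [125I]AB-MECA in 50 mM Tris-HCl, 10 mM MgCl2, 1 mM EDTA, pH 7.4, for 60 min at 37 °C. Nonspecific binding defined with 1 μM AB-MECA. Filtration then scintillation counting. Output is % inhibition at 1 μM.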

Adenosine receptor A3 [2] = molecular target: T2, Adenosine receptor A3 (Homo sapiens, UniProt P0DMS8); assay: Inhibition of human A3 adenosine receptor transfected in CHO cells assessed as inhibition of forskolin-induced cyclic AMP production after 10 mins by competitive protein binding assay in presence of CI-IB-MECA; assay type: functional, cell-based
T2 sequence (P0DMS8 whole entry): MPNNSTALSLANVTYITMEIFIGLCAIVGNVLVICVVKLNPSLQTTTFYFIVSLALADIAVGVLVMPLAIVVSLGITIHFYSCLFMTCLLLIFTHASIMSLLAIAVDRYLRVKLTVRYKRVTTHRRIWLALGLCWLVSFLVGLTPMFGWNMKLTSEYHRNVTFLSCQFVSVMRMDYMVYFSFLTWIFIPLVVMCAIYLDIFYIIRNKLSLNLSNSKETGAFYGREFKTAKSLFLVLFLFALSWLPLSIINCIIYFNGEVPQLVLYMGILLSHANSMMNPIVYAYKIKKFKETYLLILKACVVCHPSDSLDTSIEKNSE
Summary of the method: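 Human A3 CHO cells (1 × 10⁶/assay) preincubated 10 min at 37 °C with adenosine deaminase and Ro 20-1724. Antagonist potency measured against 100 nM Cl-IB-MECA-mediated inhibition of 1 μM forskolin-stimulated cAMP. cAMP quantified by [3H]cAMP competition binding. IC50 by sigmoid regression, mean SEM of four experiments.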

Adenosine receptor A3 [3] = molecular target: T2, Adenosine receptor A3; assay: Displacement of [125I]AB-MECA from human A3 adenosine receptor expressed in CHO cells after 60 mins by scintillation counting analysis; assay type: cell-based
[4] = molecular target: T3, Adenosine receptor A2b (Homo sapiens) (UniProt P29275); assay: Inhibition of human A2B adenosine receptor transfected in CHO cells assessed as inhibition of NECA-induced cyclic AMP production at 1 uM after 10 mins by competitive protein binding assay; assay type: cell-based
T3 sequence (whole entry): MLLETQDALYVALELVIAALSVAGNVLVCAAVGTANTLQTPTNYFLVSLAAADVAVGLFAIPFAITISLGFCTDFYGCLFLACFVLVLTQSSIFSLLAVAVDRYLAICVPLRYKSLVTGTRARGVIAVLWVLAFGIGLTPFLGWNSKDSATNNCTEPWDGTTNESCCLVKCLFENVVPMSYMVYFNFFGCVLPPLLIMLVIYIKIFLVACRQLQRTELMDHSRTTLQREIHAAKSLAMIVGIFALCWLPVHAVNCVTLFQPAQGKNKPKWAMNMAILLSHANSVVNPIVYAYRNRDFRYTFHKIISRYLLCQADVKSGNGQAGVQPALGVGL
Summary of the method: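 Human A2B CHO cells (1 × 10⁶/assay) preincubated 10 min at 37 °C in buffer with adenosine deaminase (2 IU/mL) and Ro 20-1724. Antagonist inhibition of 200 nM NECA-stimulated cAMP measured; reaction stopped with TCA. cAMP quantified by [3H]cAMP competition with adrenal binding protein. IC50 by sigmoid fit, mean SEM of four experiments; % inhibition at 1 μM.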

[5] = molecular target: T4, Adenosine receptor A1 (Homo sapiens) (UniProt P30542); assay: Displacement of [3H]DPCPX from human A1 adenosine receptor expressed in CHO cells at 1 uM after 120 mins by scintillation counting analysis; assay type: cell-based
T4 sequence (whole entry): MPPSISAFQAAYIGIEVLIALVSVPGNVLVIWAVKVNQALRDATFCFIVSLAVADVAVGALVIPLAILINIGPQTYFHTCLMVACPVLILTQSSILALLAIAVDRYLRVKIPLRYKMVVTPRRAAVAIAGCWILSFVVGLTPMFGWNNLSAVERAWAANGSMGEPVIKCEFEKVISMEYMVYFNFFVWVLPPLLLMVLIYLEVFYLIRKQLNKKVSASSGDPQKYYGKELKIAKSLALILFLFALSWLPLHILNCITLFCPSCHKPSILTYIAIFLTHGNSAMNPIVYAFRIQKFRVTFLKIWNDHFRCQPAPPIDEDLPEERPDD

[6] = molecular target: T5, Adenosine receptor A3 (Homo sapiens) (UniProt P0DMS8); assay: Displacement of [125I]AB-MECA from human A3 adenosine receptor expressed in CHO cells at 1 uM after 60 mins by scintillation counting analysis; assay type: cell-based
T5 sequence (whole entry): T2 sequence (P0DMS8 whole entry)
Summary of the method: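 Human A3 CHO membranes (50 μg protein) incubated with 0.5 nM [125I]AB-MECA in 50 mM Tris-HCl, 10 mM MgCl2, 1 mM EDTA, pH 7.4, for 60 min at 37 °C. Nonspecific binding defined with 1 μM AB-MECA. Filtration then counting. Output is % inhibition at 1 μM.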

Adenosine receptor A1 = molecular target: T6, Adenosine receptor A1 (Homo sapiens, UniProt P30542); assay: Displacement of [3H]DPCPX from human A1 adenosine receptor expressed in CHO cells after 120 mins by scintillation counting analysis; assay type: cell-based
T6 sequence (P30542 whole entry): T4 sequence (whole entry)

Adenosine receptor A2a, sequence (P29274 whole entry): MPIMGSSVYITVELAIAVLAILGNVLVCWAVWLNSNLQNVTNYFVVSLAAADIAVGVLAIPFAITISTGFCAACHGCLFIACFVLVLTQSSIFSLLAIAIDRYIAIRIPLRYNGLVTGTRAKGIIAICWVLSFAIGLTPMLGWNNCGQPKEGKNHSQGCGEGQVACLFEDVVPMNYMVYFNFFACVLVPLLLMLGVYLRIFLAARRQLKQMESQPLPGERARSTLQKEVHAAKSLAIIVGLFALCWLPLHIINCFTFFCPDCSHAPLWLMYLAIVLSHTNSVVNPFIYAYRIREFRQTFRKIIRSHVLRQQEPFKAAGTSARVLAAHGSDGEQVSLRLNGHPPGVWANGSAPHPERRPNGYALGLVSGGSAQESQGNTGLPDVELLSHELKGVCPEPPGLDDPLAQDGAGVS

| Structure (SMILES) | Activity (Astrocyte) | inhibition (Adenosine receptor A2a) [%] | inhibition [1] [%] | IC50 (Adenosine receptor A3 [2]) [µM] | Ki (Adenosine receptor A3 [3]) [µM] | inhibition [4] [%] | inhibition [5] [%] | inhibition [6] [%] | Ki (Adenosine receptor A1) [µM] |
| --- | --- | --- | --- | --- | --- | --- | --- | --- | --- |
| O=C(Cc1ccccc1)Nc1nc(-c2ccccc2)nc2cn(-c3ccccc3)nc12 | Active | 5 | 2 | 0.061 | 0.018 | 2 | 5 |  |  |
| O=C(c1ccco1)N(C(=O)c1ccco1)c1nc(-c2ccccc2)nc2cn(-c3ccccc3)nc12 |  | 1 |  |  | 0.075 | 1 | 3 |  |  |
| COc1ccc(-n2cc3nc(-c4ccccc4)nc(NC(C)=O)c3n2)cc1 |  | 11 |  |  | 0.098 | 1 | 1 |  |  |
| COc1ccc(-n2cc3nc(C)nc(NC(C)=O)c3n2)cc1 |  | 30 |  |  | 0.1 | 30 | 30 |  |  |
| O=C(Nc1nc(-c2ccccc2)nc2cn(-c3ccccc3)nc12)c1ccccc1 |  | 5 |  | 0.065 | 0.02 | 2 | 5 |  |  |
| COc1ccc(C(=O)Nc2nc(C)nc3cn(-c4ccccc4)nc23)cc1 |  | 1 |  |  |  | 1 | 4 |  |  |
| COc1ccc(-n2cc3nc(C)nc(N)c3n2)cc1 |  | 1 |  |  |  | 2 | 30 | 38 |  |
| Cc1nc(NC(=O)Nc2ccccc2)c2nn(-c3ccccc3)cc2n1 |  | 1 |  |  |  | 1 | 1 | 30 |  |
| Cc1nc(NC(=O)c2ccccc2)c2nn(-c3ccccc3)cc2n1 | Active | 1 | 6 | 0.0197 | 0.0056 | 2 | 30 |  |  |
| COc1ccc(-n2cc3nc(C)nc(NC(=O)NCc4ccccc4)c3n2)cc1 |  | 7 |  |  |  | 1 | 8 | 6 |  |
| COc1ccc(-n2cc3nc(Cc4ccccc4)nc(N)c3n2)cc1 |  | 37 |  |  |  | 33 | 40 | 45 |  |
| COc1ccc(-n2cc3nc(-c4ccccc4)nc(NC(=O)c4ccccc4)c3n2)cc1 | Active | 1 | 12 | 0.063 | 0.018 | 2 | 3 |  |  |
| COc1ccc(-n2cc3nc(C)nc(NC(=O)Cc4ccccc4)c3n2)cc1 |  | 11 |  |  | 0.52 | 11 | 9 |  |  |
| COc1ccc(-n2cc3nc(C)nc(NC(=O)c4ccccc4)c3n2)cc1 |  | 7 |  | 0.128 | 0.035 | 1 | 1 |  |  |
| COc1ccc(-n2cc3nc(-c4ccccc4)nc(N)c3n2)cc1 |  | 35 |  |  | 0.075 | 3 | 12 |  |  |
| CC(=O)Nc1nc(C)nc2cn(-c3ccccc3)nc12 |  | 4 |  |  | 0.3 | 5 | 25 |  |  |

| Structure (SMILES) | Activity (Astrocyte) | inhibition (Adenosine receptor A2a) [%] | inhibition [1] [%] | IC50 (Adenosine receptor A3 [2]) [µM] | Ki (Adenosine receptor A3 [3]) [µM] | inhibition [4] [%] | inhibition [5] [%] | inhibition [6] [%] | Ki (Adenosine receptor A1) [µM] |
| --- | --- | --- | --- | --- | --- | --- | --- | --- | --- |
| CC(=O)Nc1nc(-c2ccccc2)nc2cn(-c3ccccc3)nc12 |  | 5 |  | 0.103 | 0.032 | 2 | 5 |  |  |
| Cc1nc(NC(=O)c2ccncc2)c2nn(-c3ccccc3)cc2n1 |  | 1 |  |  | 0.0052 |  | 12 |  |  |
| Cc1nc(N(C(=O)c2ccccc2)C(=O)c2ccccc2)c2nn(-c3ccccc3)cc2n1 |  | 1 |  | 0.115 | 0.033 | 5 | 6 |  |  |
| COc1ccc(C(=O)Nc2nc(-c3ccccc3)nc3cn(-c4ccccc4)nc23)cc1 |  | 1 |  |  | 0.0073 | 1 | 3 |  |  |
| Cc1nc(NC(=O)c2ccco2)c2nn(-c3ccccc3)cc2n1 |  | 1 |  |  | 0.02 | 1 | 20 |  |  |
| O=C(Nc1nc(-c2ccccc2)nc2cn(-c3ccccc3)nc12)c1ccncc1 |  | 1 |  |  | 0.025 | 1 | 1 |  |  |
| Cc1nc(N(C(=O)c2ccco2)C(=O)c2ccco2)c2nn(-c3ccccc3)cc2n1 |  | 1 |  |  | 0.033 | 1 | 4 |  |  |
| Cc1nc2cn(-c3ccccc3)nc2c(=O)[nH]1 |  |  |  |  |  |  | 1 |  |  |
| O=C(Nc1nc(-c2ccccc2)nc2cn(-c3ccccc3)nc12)c1cccnc1 |  | 1 |  |  | 0.0032 | 1 | 1 |  |  |
| COc1ccc(-n2cc3nc(C)nc(NC(=O)c4ccco4)c3n2)cc1 |  | 6 |  |  | 0.045 | 1 | 6 |  |  |
| Cc1nc(NC(=O)NCc2ccccc2)c2nn(-c3ccccc3)cc2n1 |  | 7 |  |  |  | 10 | 26 | 1 |  |
| O=C(Nc1nc(-c2ccccc2)nc2cn(-c3ccccc3)nc12)c1ccco1 |  | 1 |  |  | 0.024 | 1 | 11 |  |  |
| COc1ccc(-n2cc3nc(C)nc(NC(=O)Nc4ccccc4)c3n2)cc1 |  | 13 |  |  |  | 13 | 5 | 1 |  |
| Cc1nc(NC(=O)Cc2ccccc2)c2nn(-c3ccccc3)cc2n1 |  | 13 |  |  | 0.12 | 1 |  |  | 0.51 |
| Cc1nc(NC(=O)c2cccnc2)c2nn(-c3ccccc3)cc2n1 |  | 1 |  |  | 0.0053 | 1 | 12 |  |  |
